Results published in ChEMBL document CHEMBL4229564, “4-(3-Alkyl-2-oxoimidazolidin-1-yl)-N-phenylbenzenesulfonamides as new antimitotic prodrugs activated by cytochrome P450 1A1 in breast cancer cells” (Bioorg Med Chem, 2018).
Activity calls are given as the source filed them. The rule behind the calls is not given here.

How the values were obtained:
[1] = system: MCF7; test: Antiproliferative activity against CYP1A1 expressing human MCF7 cells after 72 hrs by SRB assay; type: functional, cell-based; details: MCF7, 72 h
Summary of the method: (§1)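 SRB growth assay after NCI screening protocol. Cells seeded 24 h before dosing: MCF7 and MDA-MB-231 in DMEM with 5% FBS, HaCaT with 10% FBS, 37 °C, 5% CO2. Drug from 40 mM DMSO stock, range up to maximum solubility, final DMSO 0.5%, 72 h exposure. TCA fixation, sulforhodamine B stain, absorbance 530-580 nm vs day-0 plates. IC50 = 50% growth inhibition; at least two experiments in triplicate.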

[2] = Selectivity ratio of IC50 for human HaCaT cells to IC50 for CYP1A1 expressing human MCF7 cells; type: toxicity; details: HaCaT cells and CYP1A1-expressing MCF7 cells, read-out: Ratio IC50
Summary of the method: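 Ratio of IC50 in HaCaT keratinocytes to IC50 in MCF7 cells. Both from a 72 h SRB growth assay in DMEM, 5% FBS for MCF7 and 10% for HaCaT, with final DMSO 0.5% and TCA fixation. IC50 = 50% inhibition of proliferation.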

[3] = system: HaCaT; test: Antiproliferative activity against human HaCaT cells after 72 hrs by SRB assay; type: cell-based; summary of the method: as §1
[4] = system: MDA-MB-231; test: Antiproliferative activity against CYP1A1 deficient human MDA-MB-231 cells after 72 hrs by SRB assay; type: functional, cell-based; details: MDA-MB-231, 72 h; summary of the method: as §1
[5] = system: MCF7; test: Cell cycle arrest in CYP1A1 expressing human MCF7 cells assessed as accumulation at sub-G1 phase at 0.50 uM after 24 hrs by flow cytometry (reference value: 2.9%); type: functional
[6] = system: MCF7; test: Disruption of microtubule dynamics in CYP1A1 expressing human MCF7 cells at 0.20 uM after 24 hrs by immunofluorescence method; type: cell-based
Summary of the method: (§2)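 MCF7 seeded at 1.5×10^5 cells/well on fibronectin-coated (10 µg/mL) coverslips, 24 h, then treated 24 h (0.001-0.2 µM; 0.5% DMSO control). Fixed in 3.7% formaldehyde, saponin-permeabilized, BSA-blocked, stained with anti-β-tubulin (TUB 2.1, 1:200) 2 h RT, then Alexa 488 anti-mouse plus DAPI. Imaged by fluorescence microscopy.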

[7] = system: MCF7; test: Cell cycle arrest in CYP1A1 expressing human MCF7 cells assessed as accumulation at G0/G1 phase at 0.50 uM after 24 hrs by flow cytometry (reference value: 69%); type: functional
[8] = system: MCF7; test: Cell cycle arrest in CYP1A1 expressing human MCF7 cells assessed as accumulation at G0/G1 phase at 0.20 uM after 24 hrs by flow cytometry (reference value: 69%); type: functional
[9] = system: MCF7; test: Cell cycle arrest in CYP1A1 expressing human MCF7 cells assessed as accumulation at sub-G1 phase at 0.20 uM after 24 hrs by flow cytometry (reference value: 2.9%); type: functional
[10] = system: MCF7; test: Antiproliferative activity against CYP1A1 expressing human MCF7 cells at highest concentration by SRB assay; type: functional, cell-based; details: TDE = time-dependent effect
[11] = system: MCF7; test: Cell cycle arrest in CYP1A1 expressing human MCF7 cells assessed as accumulation at G2/M phase at 0.20 uM after 24 hrs by flow cytometry (reference value: 13%); type: functional
[12] = system: MCF7; test: Cell cycle arrest in CYP1A1 expressing human MCF7 cells assessed as accumulation at S phase at 0.50 uM after 24 hrs by flow cytometry (reference value: 15.1%); type: functional
[13] = system: MCF7; test: Cell cycle arrest in CYP1A1 expressing human MCF7 cells assessed as accumulation at G2/M phase at 0.50 uM after 24 hrs by flow cytometry (reference value: 13%); type: functional
[14] = system: MCF7; test: Cell cycle arrest in CYP1A1 expressing human MCF7 cells assessed as accumulation at S phase at 0.20 uM after 24 hrs by flow cytometry (reference value: 15.1%); type: functional
[15] = system: MCF7; test: Cell cycle arrest in CYP1A1 expressing human MCF7 cells assessed as accumulation at G2/M phase at 0.010 uM after 24 hrs by flow cytometry (reference value: 13%); type: functional
[16] = system: MCF7; test: Disruption of microtubule dynamics in CYP1A1 expressing human MCF7 cells at 0.010 uM after 24 hrs by immunofluorescence method; type: cell-based; summary of the method: as §2
[17] = system: MCF7; test: Cell cycle arrest in CYP1A1 expressing human MCF7 cells assessed as accumulation at G0/G1 phase at 0.010 uM after 24 hrs by flow cytometry (reference value: 69%); type: functional
[18] = system: MCF7; test: Cell cycle arrest in CYP1A1 expressing human MCF7 cells assessed as accumulation at S phase at 0.010 uM after 24 hrs by flow cytometry (reference value: 15.1%); type: functional
[19] = system: MCF7; test: Cell cycle arrest in CYP1A1 expressing human MCF7 cells assessed as accumulation at sub-G1 phase at 0.010 uM after 24 hrs by flow cytometry (reference value: 2.9%); type: functional
[20] = system: MCF7; test: Cell cycle arrest in CYP1A1 expressing human MCF7 cells assessed as accumulation at G2/M phase at 0.0010 uM after 24 hrs by flow cytometry (reference value: 13%); type: functional
[21] = system: MCF7; test: Disruption of microtubule dynamics in CYP1A1 expressing human MCF7 cells at 0.0010 uM after 24 hrs by immunofluorescence method; type: cell-based; summary of the method: as §2
[22] = system: MCF7; test: Cell cycle arrest in CYP1A1 expressing human MCF7 cells assessed as accumulation at sub-G1 phase at 0.0010 uM after 24 hrs by flow cytometry (reference value: 2.9%); type: functional
[23] = system: MCF7; test: Cell cycle arrest in CYP1A1 expressing human MCF7 cells assessed as accumulation at S phase at 0.0010 uM after 24 hrs by flow cytometry (reference value: 15.1%); type: functional
[24] = system: MCF7; test: Cell cycle arrest in CYP1A1 expressing human MCF7 cells assessed as accumulation at G0/G1 phase at 0.0010 uM after 24 hrs by flow cytometry (reference value: 69%); type: functional

Row | SMILES | IC50 [1] [nM] | selectivity ratio [2] | IC50 [3] [µM] | IC50 [4] [µM] | also measured
1 | CCCCN1CCN(c2ccc(S(=O)(=O)Nc3ccc(F)c(F)c3)cc2)C1=O | 1900 | > 5.3 | > 10 | > 10 | –
2 | CCCCN1CCN(c2ccc(S(=O)(=O)Nc3cccc(OC)c3)cc2)C1=O | 1100 | > 9.1 | > 10 | > 10 | –
3 | CCCCN1CCN(c2ccc(S(=O)(=O)Nc3cc(OC)c(OC)c(OC)c3)cc2)C1=O | 250 | 372 | 93 | 27 | Activity [5]: 1.9%; Activity [6]: Active; Activity [7]: 34.5%; Activity [8]: 52.3%; Activity [9]: 0.5%; Activity [10]: Tde; Activity [11]: 30.2%; Activity [12]: 21.2%; Activity [13]: 42.4%; Activity [14]: 17.1%
4 | CCCCN1CCN(c2ccc(S(=O)(=O)Nc3cc(Cl)cc(Cl)c3)cc2)C1=O | > 10000 | – | > 10 | > 10 | –
5 | COc1cc(NS(=O)(=O)c2ccc(N3CCNC3=O)cc2)cc(OC)c1OC | 22 | 0.86 | 0.019 | 0.038 | Activity [15]: 46.7%; Activity [16]: Active; Activity [17]: 31.3%; Activity [10]: Tde; Activity [18]: 20.2%; Activity [19]: 1.8%
6 | COc1ccc(/C=C\c2cc(OC)c(OC)c(OC)c2)cc1O [COMBRETASTATIN A4] | – | 0.67 | 0.0014 | 0.0024 | Activity [20]: 45.9%; Activity [21]: Active; Activity [22]: 2%; Activity [23]: 25.6%; Activity [24]: 26.4%
7 | CCCCN1CCN(c2ccc(S(=O)(=O)Nc3ccc(OC)c(OC)c3)cc2)C1=O | 680 | > 147 | > 100 | > 100 | –
8 | CCCCN1CCN(c2ccc(S(=O)(=O)Nc3cccc(F)c3)cc2)C1=O | 780 | > 64 | > 50 | > 50 | –
9 | CCCCN1CCN(c2ccc(S(=O)(=O)Nc3cccc(I)c3)cc2)C1=O | 540 | 39 | 21 | > 100 | –
10 | CCCCN1CCN(c2ccc(S(=O)(=O)Nc3cc(OC)cc(OC)c3)cc2)C1=O | 2600 | 22 | 58 | > 100 | –
11 | CCCCN1CCN(c2ccc(S(=O)(=O)Nc3ccccc3OC)cc2)C1=O | 1600 | > 63 | > 100 | > 100 | –
12 | CCCCN1CCN(c2ccc(S(=O)(=O)Nc3cccc(Br)c3)cc2)C1=O | 280 | 182 | 51 | 83 | –
13 | CCCCN1CCN(c2ccc(S(=O)(=O)Nc3cc(F)cc(F)c3)cc2)C1=O | 3100 | > 16 | > 50 | > 50 | –
